Data: ChEMBL document CHEMBL1759885, “Syntheses of 1,2,3-triazolyl salicylamides with inhibitory activity on lipopolysaccharide-induced nitric oxide production” (Bioorg Med Chem Lett, 2011)
Active and inactive are the calls of the source. No cut-off for these calls is given here.

Key:
RAW264.7 [1] = assay: Inhibition of LPS-induced nitric oxide production in mouse RAW264.7 cells at 20 uM after 20 hrs by Griess reaction; assay type: functional; details: RAW264.7, 20 h
Summary of the method: (§1)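 RAW 264.7 cells plated at 5 × 10⁵ cells/mL, grown 24 h, then given LPS (1 µg/mL) plus compound (DMSO vehicle, final ≤0.1%) for 20 h. Supernatant nitrite measured with Griess reagent (1% sulfanilamide in 5% H₃PO₄, 0.1% N-(1-naphthyl)ethylenediamine) at 540 nm against a NaNO₂ standard curve. %inhibition = [1 − sample NO/vehicle-control NO] × 100. IC50 by nonlinear regression.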

RAW264.7 [2] = assay: Inhibition of LPS-induced nitric oxide production in mouse RAW264.7 cells after 20 hrs by Griess reaction; assay type: functional, cell-based; details: for IC50: RAW264.7, 20 h; summary of the method: as §1
RAW264.7 [3] = assay: Cytotoxicity against mouse RAW264.7 cells assessed as cell viability upto 15 uM after 24 hrs by MTT assay; assay type: cell-based; details: raw264.7, 24 h
Summary of the method: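 RAW 264.7 macrophages exposed to compound for 24 h, and viability then read by MTT assay.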

RAW264.7 [4] = assay: Inhibition of LPS-induced iNOS protein expression in mouse RAW264.7 cells after 16 hrs by Western blot; assay type: functional, cell-based
Summary of the method: (§2)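 RAW 264.7 cells stimulated with LPS (1 µg/mL) with or without several compound concentrations. Total RNA collected at 4 h and analysed for iNOS mRNA by RT-PCR. Protein collected at 16 h and analysed for iNOS by western blot, with β-actin as reference.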

RAW264.7 [5] = assay: Inhibition of LPS-induced iNOS mRNA expression in mouse RAW264.7 cells after 4 hrs by RT-PCR; assay type: functional, cell-based; summary of the method: as §2
RAW264.7 [6] = assay: Inhibition of LPS-induced iNOS protein expression in mouse RAW264.7 cells at 15 uM after 16 hrs by Western blot; assay type: functional, cell-based; summary of the method: as §2
RAW264.7 [7] = assay: Inhibition of LPS-induced iNOS mRNA expression in mouse RAW264.7 cells at 15 uM after 4 hrs by RT-PCR; assay type: functional, cell-based; summary of the method: as §2

Row | SMILES | IC50 (RAW264.7 [2]) [µM] | inhibition at 20 µM (RAW264.7 [1]) [%] | further results
1 | CCCCCCc1cn(-c2ccc(O)c(C(=O)N3CCCCC3)c2)nn1 | > 20 | 4.2 | 
2 | O=C(c1cc(-n2cc(-c3cc(C(F)(F)F)cc(C(F)(F)F)c3)nn2)ccc1O)N1CCCCC1 | 12.8 | 94.1 | Activity (RAW264.7 [2]): Dose-dependent effect; Activity (RAW264.7 [3]): Non-toxic; inhibition (RAW264.7 [4]): Dose-dependent effect; inhibition (RAW264.7 [5]): Dose-dependent effect; inhibition (RAW264.7 [6]): Active; inhibition (RAW264.7 [7]): Active
3 | CCCNC(=O)c1cc(-n2cc(CCC(C)C)nn2)ccc1O | > 20 | 22.6 | 
4 | O=C(c1cc(-n2cc(-c3cccc(Cl)c3)nn2)ccc1O)N1CCCCC1 | > 20 | 35.4 | 
5 | O=C(c1ccc(-n2cc(-c3cc(F)cc(F)c3)nn2)cc1O)N1CCCCC1 | > 20 | 0 | 
6 | O=C(c1cc(-n2cc(-c3cc(F)cc(F)c3)nn2)ccc1O)N1CCCCC1 | > 20 | 9.1 | 
7 | CCCCCCc1cn(-c2ccc(O)c(C(=O)NCCC)c2)nn1 | 19.7 | 57.9 | 
8 | CC(C)CCc1cn(-c2ccc(C(=O)N3CCCCC3)c(O)c2)nn1 | > 20 | 1.9 | 
9 | CCCCCc1ccc(-c2cn(-c3ccc(C(=O)N4CCCCC4)c(O)c3)nn2)cc1 | > 20 | 0 | 
10 | CCCCCCc1cn(-c2ccc(C(=O)NCCC)c(O)c2)nn1 | > 20 | 11 | 
11 | O=C(c1ccc(-n2cc(-c3cc(C(F)(F)F)cc(C(F)(F)F)c3)nn2)cc1O)N1CCCCC1 | > 20 | 0 | 
12 | CCCCCCc1cn(-c2ccc(C(=O)N3CCCCC3)c(O)c2)nn1 | > 20 | 8.3 | 
13 | O=C(c1ccc(-n2cc(-c3cccc(Cl)c3)nn2)cc1O)N1CCCCC1 | > 20 | 0 | 
14 | CNC(=N)NCCC[C@H](N)C(=O)O [TILARGININE] | 19.9 |  | 
15 | CCCNC(=O)c1ccc(-n2cc(CCC(C)C)nn2)cc1O | > 20 | 7.3 | 
16 | CC(C)CCc1cn(-c2ccc(O)c(C(=O)N3CCCCC3)c2)nn1 | > 20 | 0.9 | 
17 | CCCNC(=O)c1ccc(-n2cc(-c3cc(C(F)(F)F)cc(C(F)(F)F)c3)nn2)cc1O | > 20 | 0 | 
18 | CCCCCc1ccc(-c2cn(-c3ccc(O)c(C(=O)N4CCCCC4)c3)nn2)cc1 | > 20 | 18.4 | 

More lines, main results first:

Row | IC50 (RAW264.7 [2]) [µM] | SMILES | inhibition at 20 µM (RAW264.7 [1]) [%] | further results
19 | > 20 | CCCNC(=O)c1ccc(-n2cc(-c3cccc(Cl)c3)nn2)cc1O | 0 | 
20 | > 20 | O=C(c1cc(-n2cc(-c3ccccc3)nn2)ccc1O)N1CCCCC1 | 11.8 | 
21 | > 20 | O=C(c1ccc(-n2cc(-c3ccccc3)nn2)cc1O)N1CCCCC1 | 0 | 
22 | > 20 | CCCCCc1ccc(-c2cn(-c3ccc(C(=O)NCCC)c(O)c3)nn2)cc1 | 0 | 
23 | > 20 | CCCNC(=O)c1cc(-n2cc(-c3cc(F)cc(F)c3)nn2)ccc1O | 0 | 
24 | > 20 | CCCNC(=O)c1cc(-n2cc(-c3ccccc3)nn2)ccc1O | 28.6 | 
25 | > 20 | CCCCCc1ccc(-c2cn(-c3ccc(O)c(C(=O)NCCC)c3)nn2)cc1 | 0 | 
26 | > 20 | CCCNC(=O)c1cc(-n2cc(-c3cccc(Cl)c3)nn2)ccc1O | 33.8 | 
27 | > 20 | CCCNC(=O)c1cc(-n2cc(-c3cc(C(F)(F)F)cc(C(F)(F)F)c3)nn2)ccc1O | 1.8 | 
28 | > 20 | CCCNC(=O)c1ccc(-n2cc(-c3cc(F)cc(F)c3)nn2)cc1O | 0 | 
29 | > 20 | CCCNC(=O)c1ccc(-n2cc(-c3ccccc3)nn2)cc1O | 1.1 | 
